The subject of data set [1] is Bifidobacterium. In words: Antimicrobial activity against Bifidobacterium in three-stage chemostat gut model assessed as log reduction in bacterial count at 139 mg/liter administered every 12 hrs for 7 days. It is filed as functional. Summed up:
(§1)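 Three-stage anaerobic chemostat (37°C, N2-sparged; vessels at pH 5.5, 6.2 and 6.8; 66.7 h total retention) primed with 10% (wt/vol) pooled C. difficile-negative feces from healthy elderly donors. Instillation began on day 21. Vessel 2 and 3 samples were diluted 10-fold serially to 10–7 in prereduced peptone water and plated on selective agars in triplicate; counts are log10 CFU/ml.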

Data set [2] is described as follows: Drug level in human feces. It is filed as ADME, tissue-based.
In the next data set the test system is Bacteroides sp. The data set is described as follows: Antimicrobial activity against Bacteroides sp. in three-stage chemostat gut model assessed as log reduction in bacterial count at 63 mg/liter administered daily for 7 days. Type of data set: functional. The method, boiled down: as §1
The subject of data set [3] is Lactobacillus. The data set is described as follows: Antimicrobial activity against Lactobacillus in three-stage chemostat gut model assessed as log reduction in bacterial count at 63 mg/liter administered daily for 7 days. It is filed as functional. Summed up:
as §1

The next data set deals with Clostridium. The data set is described as follows: Antimicrobial activity against Clostridium in three-stage chemostat gut model assessed as log reduction in bacterial count at 63 mg/liter administered daily for 7 days. It is filed as functional. Summed up: as §1
A further data set relates to Enterococcus. In words: Antimicrobial activity against Enterococcus in three-stage chemostat gut model assessed as log reduction in bacterial count at 63 mg/liter administered daily for 7 days. Type of data set: functional, organism-based. Summed up:
as §1

For data set [4], the system named is Clostridioides difficile. In words: Antimicrobial activity against Clostridium difficile PCR ribotype 027 expressing gyrB Glu466Lys mutant grown on fluoroquinolone-containing medium after 48 hrs. As to conditions: PCR ribotype 027, 48 h. Type of data set: functional.
Data set [5] concerns Clostridioides difficile. The data set is described as follows: Antimicrobial activity against Clostridium difficile PCR ribotype 001 expressing gyrB Glu466Lys mutant grown on fluoroquinolone-containing medium after 48 hrs. It is filed as functional. As to conditions: PCR ribotype 001, 48 h.
In data set [6] the test system is Clostridioides difficile. In words: Induction of cytotoxin production in Clostridium difficile PCR ribotype 027 in three-stage chemostat gut model at 63 mg/liter administered daily for 7 days measured after 2 days. Type of data set: functional, organism-based. Summed up: (§2)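 Gut model as above; on day 21 drug instillation began and a second C. difficile spore inoculum was added to vessel 1. Sample supernatants (16,000 x g) were diluted serially to 10–7 in PBS pH 7.4 and applied to Vero monolayers at 37°C in 5% CO2. Cell rounding was read at 24 and 48 h, and titers are given in relative units.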

Data set [7] relates to Clostridioides difficile. The data set is described as follows: Induction of cytotoxin production in Clostridium difficile PCR ribotype 001 in three-stage chemostat gut model at 63 mg/liter administered daily for 7 days measured after 3 days. It is filed as functional, organism-based. The method, boiled down: as §2
In data set [8] the test system is Bifidobacterium. The data set is described as follows: Antimicrobial activity against Bifidobacterium in three-stage chemostat gut model assessed as log reduction in bacterial count at 43 mg/liter administered daily for 7 days. It is filed as functional. The method, boiled down:
as §1

The test system of data set [9] is Lactobacillus. In words: Antimicrobial activity against Lactobacillus in three-stage chemostat gut model assessed as log reduction in bacterial count at 43 mg/liter administered daily for 7 days. It is filed as functional. The method, boiled down: as §1

Three molecules from ChEMBL document CHEMBL1649112, “Effects of exposure of Clostridium difficile PCR ribotypes 027 and 001 to fluoroquinolones in a human gut model” (Antimicrob Agents Chemother, 2009) can be followed below.

Active and inactive are the calls of the source. No cut-off for these calls is given here.

Regarding `O=C(O)c1cn(C2CC2)c2cc(N3CCNCC3)c(F)cc2c1=O` [CIPROFLOXACIN], the result in the data set on Bifidobacterium [1] was Active. The molecule also had a Drug uptake in data set [2] of 139 mg/kg.
In general, MIC refers to the lowest concentration found to suppress growth. A low value points to a more susceptible organism. Consider `C[C@H]1COc2c(N3CCN(C)CC3)c(F)cc3c(=O)c(C(=O)O)cn1c23.C[C@H]1COc2c(N3CCN(C)CC3)c(F)cc3c(=O)c(C(=O)O)cn1c23.O` [LEVOFLOXACIN], for which, in the data set with Bacteroides sp., the FC worked out at 1. The result in the data set with Lactobacillus [3], in the data set with Clostridium and in the data set with Enterococcus was inactive. Moreover, the minimal inhibitory concentration (MIC) with Clostridioides difficile [4] and against Clostridioides difficile [5] was 256 µg/mL each time. The molecule also displayed a Drug uptake in data set [2] of 94 mg/kg. The outcome with Clostridioides difficile [6] and in the data set on Clostridioides difficile [7] was Active.
`COc1c(N2C[C@@H]3CCCN[C@@H]3C2)c(F)cc2c(=O)c(C(=O)O)cn(C3CC3)c12` [MOXIFLOXACIN]: the result in the data set on Bifidobacterium [8] and in the data set with Lactobacillus [9] was inactive. Besides, the Drug uptake in data set [2] amounted to 66 mg/kg.
